Data: ChEMBL document CHEMBL1681637, “Synthesis and antitubercular activity of monocyclic nitroimidazoles: insights from econazole” (Bioorg Med Chem Lett, 2011)
Values after ≈ are worked out from the molar mass of the structure shown.

Assays:
Candida albicans = assay: Antifungal activity against Candida albicans ATCC 90027 after 48 hrs by broth microdilution method; assay type: functional; conditions: ATCC 90027, 48 h
Vero = assay: Cytotoxicity against african green monkey Vero cells by MTT assay; assay type: cell-based; conditions: Chlorocebus sabaeus
Summary of the method: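 Vero cells were exposed to compound stocks made in DMSO and serially diluted 2-fold in RPMI 1640 medium. The top test concentration varied between compounds because of limited solubility. MTT read-out followed the kit manufacturer's protocol.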

Row | SMILES | MIC (Candida albicans) | IC50 (Vero)
1 | Cc1ccc(C(O)Cn2cc([N+](=O)[O-])nc2Br)c(C)c1 (racemic) | > 256 µg/mL | 22 µg/mL (≈ 64.7 µM)
2 | COc1nc([N+](=O)[O-])cn1CC(O)c1ccc(-c2ccccc2)cc1 (racemic) | > 256 µg/mL | > 100 µg/mL
3 | COc1nc([N+](=O)[O-])cn1CC(O)c1ccc(F)cc1 (racemic) | > 256 µg/mL | > 100 µg/mL
4 | Cc1nc([N+](=O)[O-])cn1CC(OCc1ccc(Cl)cc1)c1ccc(Cl)cc1Cl (racemic) | > 256 µg/mL | > 31 µg/mL
5 | COc1nc([N+](=O)[O-])cn1CC(O)c1ccc(Cl)cc1 (racemic) | > 256 µg/mL | > 100 µg/mL
6 | CSc1nc([N+](=O)[O-])cn1CC(OCc1ccc(F)cc1)c1ccc(Cl)cc1Cl (racemic) | > 256 µg/mL | > 13 µg/mL
7 | O=[N+]([O-])c1cn(CC(OCc2ccccc2F)c2ccc(Cl)cc2Cl)cn1 (racemic) | > 256 µg/mL | > 63 µg/mL
8 | COc1nc([N+](=O)[O-])cn1CC(O)c1ccc([N+](=O)[O-])cc1 (racemic) | > 256 µg/mL | > 100 µg/mL
9 | COc1nc([N+](=O)[O-])cn1CC(OCc1ccc(F)cc1)c1ccc(Cl)cc1Cl (racemic) | > 256 µg/mL | > 13 µg/mL
10 | O=[N+]([O-])c1cn(CC(OCc2cc(F)cc(F)c2)c2ccc(Cl)cc2Cl)c(Br)n1 (racemic) | > 256 µg/mL | > 6 µg/mL
11 | COc1nc([N+](=O)[O-])cn1CC(O)c1ccccc1 (racemic) | > 256 µg/mL | > 100 µg/mL
12 | Cc1nc([N+](=O)[O-])cn1CC(O)c1ccc(Cl)cc1Cl (racemic) | > 256 µg/mL | > 250 µg/mL
13 | COc1nc([N+](=O)[O-])cn1CC(OCc1cc(F)cc(F)c1)c1ccc(Cl)cc1Cl (racemic) | > 256 µg/mL | > 50 µg/mL
14 | O=[N+]([O-])c1cn(CC(OCc2ccc(OC(F)(F)F)cc2)c2ccc(F)cc2F)cn1 (racemic) | > 256 µg/mL | > 50 µg/mL
15 | O=[N+]([O-])c1cn(CC(OCc2ccc(OC(F)(F)F)cc2)c2ccc(Cl)cc2Cl)cn1 (racemic) | > 256 µg/mL | > 25 µg/mL
16 | O=[N+]([O-])c1cn(CC(O)c2ccc(-c3ccccc3)cc2)c(Br)n1 (racemic) | > 256 µg/mL | > 100 µg/mL
17 | O=[N+]([O-])c1cn(CC(O)c2ccc(Cl)cc2Cl)c(Br)n1 (racemic) | > 256 µg/mL | 100 µg/mL (≈ 262 µM)
18 | O=[N+]([O-])c1cn(CC(OCc2cc(F)cc(F)c2)c2ccc(F)cc2F)cn1 (racemic) | > 256 µg/mL | > 50 µg/mL
19 | CSc1nc([N+](=O)[O-])cn1CC(OCc1ccc(Cl)cc1)c1ccc(F)cc1F (racemic) | > 256 µg/mL | > 13 µg/mL
20 | COc1nc([N+](=O)[O-])cn1CC(OCc1ccc(Cl)cc1)c1ccc(Cl)cc1Cl (racemic) | > 256 µg/mL | > 8 µg/mL
21 | O=[N+]([O-])c1cn2c(n1)OC[C@@H](OCc1ccc(OC(F)(F)F)cc1)C2 [PRETOMANID] | > 256 µg/mL | –
22 | O=[N+]([O-])c1cn(CC(OCc2ccc(F)cc2F)c2ccc(Cl)cc2Cl)cn1 (racemic) | > 256 µg/mL | > 25 µg/mL
23 | O=[N+]([O-])c1cn(CC(O)c2ccc(Cl)cc2Cl)cn1 (racemic) | > 256 µg/mL | > 250 µg/mL
24 | COc1nc([N+](=O)[O-])cn1CC(O)c1ccc(F)cc1F (racemic) | > 256 µg/mL | > 100 µg/mL
25 | O=[N+]([O-])c1cn(CC(O)c2ccccc2)c(Br)n1 (racemic) | > 256 µg/mL | > 100 µg/mL

Row | SMILES | MIC (Candida albicans) | IC50 (Vero)
26 | O=[N+]([O-])c1cn(CC(O)c2ccc(F)cc2F)c(Br)n1 (racemic) | > 256 µg/mL | > 200 µg/mL
27 | COc1nc([N+](=O)[O-])cn1CC(OCc1ccc(OC(F)(F)F)cc1)c1ccc(F)cc1F (racemic) | > 256 µg/mL | > 25 µg/mL
28 | O=[N+]([O-])c1cn(CC(O)c2ccc(Cl)cc2)c(Br)n1 (racemic) | > 256 µg/mL | > 100 µg/mL
29 | O=[N+]([O-])c1cn(CC(OCc2ccc(Cl)cc2)c2ccc(F)cc2F)c(Br)n1 (racemic) | > 256 µg/mL | > 25 µg/mL
30 | O=[N+]([O-])c1cn(CC(OCc2ccc(Cl)cc2)c2ccc(Cl)cc2Cl)c(Br)n1 (racemic) | > 256 µg/mL | > 62.5 µg/mL
31 | CSc1nc([N+](=O)[O-])cn1CC(OCc1cc(F)cc(F)c1)c1ccc(Cl)cc1Cl (racemic) | > 256 µg/mL | > 135 µg/mL
32 | COc1nc([N+](=O)[O-])cn1CC(OCc1ccc(OC(F)(F)F)cc1)c1ccc(Cl)cc1Cl (racemic) | > 256 µg/mL | > 13 µg/mL
33 | COc1nc([N+](=O)[O-])cn1CC(O)c1ccc(C)cc1C (racemic) | > 256 µg/mL | 84 µg/mL (≈ 288 µM)
34 | O=[N+]([O-])c1cn(CC(OCc2ccc(Cl)cc2)c2ccc(Cl)cc2Cl)cn1 (racemic) | > 256 µg/mL | > 16 µg/mL
35 | CSc1nc([N+](=O)[O-])cn1CC(OCc1ccc(Cl)cc1)c1ccc(Cl)cc1Cl (racemic) | > 256 µg/mL | > 13 µg/mL
36 | COc1nc([N+](=O)[O-])cn1CC(O)c1ccc(Cl)cc1Cl (racemic) | > 256 µg/mL | 100 µg/mL (≈ 301 µM)
37 | O=[N+]([O-])c1cn(CC(OCc2ccc(F)cc2)c2ccc(Cl)cc2Cl)cn1 (racemic) | > 256 µg/mL | > 16 µg/mL
38 | O=[N+]([O-])c1cn(CC(O)c2ccc(F)cc2)c(Br)n1 (racemic) | > 256 µg/mL | > 100 µg/mL
39 | O=[N+]([O-])c1cn(CC(OCc2ccc(F)cc2)c2ccc(F)cc2F)cn1 (racemic) | > 256 µg/mL | > 50 µg/mL
40 | CSc1nc([N+](=O)[O-])cn1CC(O)c1ccc(Cl)cc1Cl (racemic) | > 256 µg/mL | 59 µg/mL (≈ 169 µM)
41 | Clc1ccc(COC(Cn2ccnc2)c2ccc(Cl)cc2Cl)cc1 (stereo not drawn) [ECONAZOLE] | 16 µg/mL (≈ 41.9 µM) | –
42 | O=[N+]([O-])c1cn(CC(O)c2ccc(F)cc2F)cn1 (racemic) | > 256 µg/mL | 292 µg/mL (≈ 1080 µM)
43 | O=[N+]([O-])c1ccc(C(O)Cn2cc([N+](=O)[O-])nc2Br)cc1 (racemic) | > 256 µg/mL | > 100 µg/mL
44 | COc1nc([N+](=O)[O-])cn1CC(OCc1ccc(F)cc1)c1ccc(F)cc1F (racemic) | > 256 µg/mL | > 25 µg/mL
45 | O=[N+]([O-])c1cn(CC(OCc2cc(F)cc(F)c2)c2ccc(Cl)cc2Cl)cn1 (racemic) | > 256 µg/mL | > 25 µg/mL
46 | O=[N+]([O-])c1cn(CC(OCc2ccc(Cl)cc2)c2ccc(F)cc2F)cn1 (racemic) | > 256 µg/mL | > 25 µg/mL
47 | O=[N+]([O-])c1cn(CC(OCc2ccc(F)cc2)c2ccc(Cl)cc2Cl)c(Br)n1 (racemic) | > 256 µg/mL | > 16 µg/mL
48 | COc1nc([N+](=O)[O-])cn1CC(OCc1ccc(Cl)cc1)c1ccc(F)cc1F (racemic) | > 256 µg/mL | > 13 µg/mL
49 | O=[N+]([O-])c1cn(CC(OCc2ccccc2F)c2ccc(Cl)cc2Cl)c(Br)n1 (racemic) | > 256 µg/mL | > 63 µg/mL
50 | O=[N+]([O-])c1cn(CC(OCc2cc(F)ccc2F)c2ccc(Cl)cc2Cl)cn1 (racemic) | > 256 µg/mL | > 25 µg/mL
